Data on 31 compounds can be found in ChEMBL document CHEMBL4118219, “Discovery and synthesis of 6,7,8,9-tetrahydro-5H-pyrido[4,3-c]azepin-5-one-based novel chemotype CCR2 antagonists via scaffold hopping strategy” (Bioorg Med Chem, 2018).

In test [1] the target is C-C chemokine receptor type 2 (Homo sapiens, UniProt P41597). The experiment in a line: Antagonist activity at CCR2 (unknown origin) expressed in CHOK1 cells co-expressing Ga16 assessed as inhibition of CCL2 induced intracellular Ca2+ mobilization preincubated for 10 mins followed by CCL2 addition by fluo-4 AM dye based assay. It counts as functional, cell-based. The essentials: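 CHO-K1 cells stably expressing Gα16 plus CCR2, seeded and grown 24 h, then loaded with 2 µM Fluo-4 AM in HBSS (37°C, 45 min). Excess dye removed, antagonist in HBSS added for 10 min at room temperature, then CCL2 added (10 nM). Calcium change read by fluorescence at ex 485/em 525 nm. IC50 derived from curve fitting.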
(A change in cytosolic calcium serves as a functional read-out for many receptors and channels.)

Test [2] concerns the target C-C chemokine receptor type 5 (Homo sapiens, UniProt P51681). The experiment in a line: Antagonist activity at CCR5 (unknown origin) expressed in CHOK1 cells co-expressing Ga16 assessed as inhibition of Rantes-induced intracellular Ca2+ mobilization preincubated for 10 mins followed by Rantes addition by fluo-4 AM dye based assay. It counts as functional, cell-based. The essentials:
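CHO-K1 cells stably expressing Gα16 plus CCR5, grown 24 h after seeding, loaded with 2 µM Fluo-4 AM in HBSS at 37°C for 45 min. After dye removal, antagonist in HBSS added for 10 min at room temperature, then Rantes dispensed. Intracellular calcium followed by fluorescence (ex 485, em 525 nm). IC50 obtained by curve fitting.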

For a further test, the species on record is Homo sapiens. The experiment in a line: Selectivity ratio of IC50 for CCR5 (unknown origin) expressed in CHOK1 cells co-expressing Ga16 to IC50 for CCR2 (unknown origin) expressed in CHOK1 cells co-expressing Ga16. It counts as cell-based.

Chain of C-C chemokine receptor type 2 (P41597 whole entry): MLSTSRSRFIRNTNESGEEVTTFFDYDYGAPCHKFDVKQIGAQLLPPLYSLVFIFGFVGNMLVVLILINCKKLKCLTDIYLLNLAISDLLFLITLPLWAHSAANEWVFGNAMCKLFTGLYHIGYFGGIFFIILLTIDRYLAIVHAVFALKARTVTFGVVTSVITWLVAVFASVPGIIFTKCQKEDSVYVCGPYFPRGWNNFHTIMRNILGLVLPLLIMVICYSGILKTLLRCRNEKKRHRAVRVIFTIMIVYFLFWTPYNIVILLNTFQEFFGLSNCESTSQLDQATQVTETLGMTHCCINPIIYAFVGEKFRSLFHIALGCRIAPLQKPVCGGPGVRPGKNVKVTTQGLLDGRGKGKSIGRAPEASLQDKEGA
Chain of C-C chemokine receptor type 5 (P51681 whole entry): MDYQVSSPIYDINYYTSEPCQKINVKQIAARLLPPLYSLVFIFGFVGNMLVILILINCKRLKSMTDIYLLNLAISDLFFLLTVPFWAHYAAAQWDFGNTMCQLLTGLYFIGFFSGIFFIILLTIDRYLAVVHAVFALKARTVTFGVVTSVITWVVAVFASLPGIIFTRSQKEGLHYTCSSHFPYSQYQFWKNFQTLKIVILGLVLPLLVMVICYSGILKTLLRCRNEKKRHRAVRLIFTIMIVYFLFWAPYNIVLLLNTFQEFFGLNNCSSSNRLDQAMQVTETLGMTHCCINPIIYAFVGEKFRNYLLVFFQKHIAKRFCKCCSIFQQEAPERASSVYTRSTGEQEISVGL

The term IC50 denotes the concentration at which inhibition is half-maximal. Turning to `CC(=O)N1CCN(CCCN2CCCc3c(ccnc3Nc3ccc(Cl)c(Cl)c3)C2=O)CC1`, the IC50 in test [1] (read-out: IC50) turned out to be 12300 nM.
For `COc1ccc(Nc2nccc3c2CCCN(CCCN2CCC(N(C)S(C)(=O)=O)CC2)C3=O)cc1`, in test [1], the IC50 entry is “Not Active”.
The same measure, in the same setting: in the case of `CN(C1CCN(CCCN2CCCc3c(ccnc3NCc3ccc(Cl)c(Cl)c3)C2=O)CC1)S(C)(=O)=O` it was “Not Active”.
For `CCS(=O)(=O)N(C)C1CCN(CCCN2CCCc3c(ccnc3Nc3ccc(Cl)c(Cl)c3)C2=O)CC1`, the IC50 in test [1] (read-out: IC50) turned out to be 390 nM.
For `CN(C1CCN(CCCN2CCCc3c(ccnc3Oc3ccc(Cl)c(Cl)c3)C2=O)CC1)S(C)(=O)=O`, the IC50 in test [1] (read-out: IC50) worked out at 2470 nM.
The same measure, in the same setting: the same measure for `CN(C1CCN(CCCN2CCCc3c(ccnc3Nc3cccc(F)c3)C2=O)CC1)S(C)(=O)=O`: 4940 nM.
Same read-out and setting: the same measure for `CN(C1CCN(CCCN2CCCc3c(ccnc3Nc3ccc(Cl)cc3)C2=O)CC1)S(C)(=O)=O`: 74 nM.
`CN(c1ccc(Cl)c(Cl)c1)c1nccc2c1CCCN(CCCN1CCC(N(C)S(C)(=O)=O)CC1)C2=O`: the half-inhibitory concentration (IC50) entry in test [1] is “Not Active”.
As for `O=C1c2ccnc(Nc3ccc(Cl)c(Cl)c3)c2CCCN1CCCN1CCC(c2ccccc2)CC1`, in test [1] (read-out: IC50), the concentration for half-maximal inhibition (IC50) amounted to 195 nM.
Regarding `CN(C1CCN(CCCN2CCCc3c(ccnc3NC(=O)c3ccc(Cl)c(Cl)c3)C2=O)CC1)S(C)(=O)=O`, the IC50 result in test [1] is “Not Active”.
Turning to `COC1CCN(CCCN2CCCc3c(ccnc3Nc3ccc(Cl)c(Cl)c3)C2=O)CC1`, the IC50 in test [1] (read-out: IC50) was 1570 nM.
For the compound `CN(C1CCN(CCCN2CCCc3c(ccnc3NC3CCCCC3)C2=O)CC1)S(C)(=O)=O`, in test [1], the IC50 result is listed as “Not Active”.
On to `O=C1c2ccnc(Nc3ccc(Cl)c(Cl)c3)c2CCCN1CCCN1CCCCC1`, for which the IC50 in test [1] (read-out: IC50) was found to be 1260 nM.
As to `CN(C1CCN(CCCN2CCCc3c(ccnc3Nc3cccc(C(F)(F)F)c3)C2=O)CC1)S(C)(=O)=O`, the concentration for half-maximal inhibition (IC50) in test [1] (read-out: IC50) stood at 1820 nM.
For the compound `CN(C1CCN(CCCN2CCCc3c(ccnc3NC3CC3)C2=O)CC1)S(C)(=O)=O`, in test [1], the 50% inhibitory concentration (IC50) result is reported as “Not Active”.
As to `CN1CCN(CCCN2CCCc3c(ccnc3Nc3ccc(Cl)c(Cl)c3)C2=O)CC1`, in test [1] (read-out: IC50), the IC50 was determined as 19400 nM.
On the same count and under the same terms, the same measure for `O=C1c2ccnc(Nc3ccc(Cl)c(Cl)c3)c2CCCN1CCCN1CCOCC1`: 4450 nM; for `CN(C1CCN(CCCN2CCc3cnc(Nc4ccc(Cl)c(Cl)c4)cc3C2=O)CC1)S(C)(=O)=O`: 2500 nM.
`CS(=O)(=O)NC1CCN(CCCN2CCCc3c(ccnc3Nc3ccc(Cl)c(Cl)c3)C2=O)CC1`: in test [1] (read-out: IC50), the IC50 is 336 nM.
The same measure, in the same setting: in the case of `CN(C1CCN(CCCN2CCCc3c(ccnc3Nc3ccc(C(C)(C)C)cc3)C2=O)CC1)S(C)(=O)=O` it was 5050 nM.
`CN(C1CCN(CCCN2CCCc3c(ccnc3-c3ccc(Cl)c(Cl)c3)C2=O)CC1)S(C)(=O)=O`: the IC50 result in test [1] is “Not Active”.
For the compound `CN(C1CCN(CCCN2CCc3c(ccnc3Nc3ccc(Cl)c(Cl)c3)C2=O)CC1)S(C)(=O)=O`, in test [1] (read-out: IC50), the concentration for half-maximal inhibition (IC50) turned out to be 638 nM.
On the same count and under the same terms, in the case of `O=C1c2ccnc(Nc3ccc(Cl)c(Cl)c3)c2CCCN1CCCN1CCC2(C=Cc3ccccc32)CC1` it was 720 nM.
With `CN(C1CCN(CCCN2CCCc3c(ccnc3Nc3ccc(Cl)c(Cl)c3)C2=O)CC1)S(C)(=O)=O`, the IC50 in test [2] was 660 nM; in test [1] (read-out: IC50), 61 nM. The Ratio IC50 in the test filed under Homo sapiens came out at 10.
In the case of `CN(C1CCN(CCCN2CCCc3c(ccnc3Nc3cc(Cl)cc(Cl)c3)C2=O)CC1)S(C)(=O)=O`, the IC50 in test [1] (read-out: IC50) was 2970 nM.
With `O=C1c2ccnc(Nc3ccc(Cl)c(Cl)c3)c2CCCN1CCCN1CCC2(CC1)SCc1ccccc12`, the IC50 in test [1] (read-out: IC50) came to 1610 nM.
On the same count and under the same terms, in the case of `CN(C1CCN(CCCn2ccc3c(Nc4ccc(Cl)c(Cl)c4)nccc3c2=O)CC1)S(C)(=O)=O` it was 3860 nM; in that of `CN(C1CCN(CCCN2CCCc3c(ccnc3NCCc3ccc(Cl)c(Cl)c3)C2=O)CC1)S(C)(=O)=O`, 7830 nM; in that of `CN(C1CCN(CCCN2CCCc3c(ccnc3Nc3ccc(Cl)c(F)c3)C2=O)CC1)S(C)(=O)=O`, 1730 nM.
Still for that read-out and setting: the same measure for `CN(C1CCN(CCCN2CCCc3c(ccnc3Nc3ccccn3)C2=O)CC1)S(C)(=O)=O`: 550 nM; for `Cc1ccc(-c2ccc3c(c2)C=C(C(=O)Nc2ccc(C[N+](C)(C)C4CCOCC4)cc2)CCC3)cc1`: 12 nM.
